Measurements: ChEMBL document CHEMBL1649125, “Efficacy of the novel diamidine compound 2,5-Bis(4-amidinophenyl)- furan-bis-O-Methlylamidoxime (Pafuramidine, DB289) against Trypanosoma brucei rhodesiense infection in vervet monkeys after oral administration” (2009)
The source made the active and inactive calls. No cut-off for these calls is given here.

Assays:
[1] = system: Trypanosoma brucei rhodesiense; assay: Antitrypanosomal activity against Trypanosoma brucei rhodesiense infected in vervet monkey assessed as body weight change at 1 mg/kg, po administered on day 7 post infection for 5 days; type: functional
Procedure, shortened: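 Body weight change is given as percent of the mean preinfection weight (n=3 per group). It was recorded at day 0 p.t., day 28 p.t. and end point. Oral gavage was once daily: 5 days from day 7 p.i., or 10 days from day 28 p.i.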

[2] = system: Trypanosoma brucei rhodesiense; assay: Antitrypanosomal activity against Trypanosoma brucei rhodesiense infected in vervet monkey assessed as change in packed cell volume at 1 mg/kg, po administered on day 7 post infection for 5 days measured on day 28 post treatment; type: functional
Procedure, shortened: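 Vervet monkeys, three per group, were infected intravenously with T. b. rhodesiense KETRI 2537. From day 7 p.i., a drug suspension was given by oral gavage once daily for 5 consecutive days. Packed cell volume was expressed as % change from the group's mean preinfection value. PCV was read at day 0 p.t., day 28 p.t. and endpoint, with follow-up to 180 days p.t.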

[3] = system: Trypanosoma brucei rhodesiense; assay: Antitrypanosomal activity against Trypanosoma brucei rhodesiense infected in vervet monkey 483 assessed as time to detect parasitemia at 3 mg/kg, po administered on day 7 post infection for 5 days; type: functional
Procedure, shortened: (§1)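 Parasitemia was monitored from 3 days p.i. in ear-prick or inguinal venous blood. Methods were wet-film microscopy (detection limit 10^5 trypanosomes/ml) and hematocrit centrifugation technique (detection limit 10^3 trypanosomes/ml). Drug was given once daily by oral gavage: 5 days from day 7 p.i., or 10 days from day 28 p.i.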

[4] = system: Trypanosoma brucei rhodesiense; assay: Antitrypanosomal activity against Trypanosoma brucei rhodesiense infected in vervet monkey 483 assessed as time to detect parasitemia in wet films of blood at 3 mg/kg, po administered on day 7 post infection for 5 days by hematocrit centrifugation technique; type: functional; procedure, shortened: as §1
[5] = system: Trypanosoma brucei rhodesiense; assay: Antitrypanosomal activity against Trypanosoma brucei rhodesiense infected in vervet monkey 483 assessed as time to detect CSF parasitosis at 3 mg/kg, po administered on day 7 post infection for 5 days measured after 7 to 14 days; type: functional
Procedure, shortened: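 Trypanosomes and white cells in free-flowing CSF were counted by hemocytometer. Negative CSF was centrifuged and re-examined. Samples still negative were inoculated at 0.2 ml intraperitoneally into two mice each. Drug was given once daily by oral gavage: 5 days from day 7 p.i., or 10 days from day 28 p.i.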

[6] = system: Trypanosoma brucei rhodesiense; assay: Antitrypanosomal activity against Trypanosoma brucei rhodesiense infected in vervet monkey 501 assessed as time to detect parasitemia at 10 mg/kg, po administered on day 28 post infection for 10 days; type: functional; procedure, shortened: as §1
[7] = system: Trypanosoma brucei rhodesiense; assay: Antimicrobial activity against Trypanosoma brucei rhodesiense infected in vervet monkeys assessed as cure from infection at 1 mg/kg, po administered on day 7 post infection for 5 days; type: functional, organism-based; set-up: dose 1 mg/kg
Procedure, shortened: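 Vervet monkeys (n=3 per group), infected with T. b. rhodesiense KETRI 2537. Dosed by oral gavage with a suspension once daily for 5 consecutive days from day 7 p.i. Cure meant no trypanosomes over 180 days p.t. in blood (wet film, HCT) or CSF (hemocytometer, centrifugation), with mouse subinoculation of negative samples.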

[8] = system: Trypanosoma brucei rhodesiense; assay: Antitrypanosomal activity against Trypanosoma brucei rhodesiense infected in vervet monkey assessed as change in packed cell volume at 10 mg/kg, po administered on day 14 post infection for 5 days; type: functional
[9] = system: Trypanosoma brucei rhodesiense; assay: Antimicrobial activity against Trypanosoma brucei rhodesiense infected in vervet monkeys assessed as cure from infection at 10 mg/kg, po administered for 10 days

CONC(=N)c1ccc(-c2ccc(-c3ccc(C(=N)NOC)cc3)o2)cc1 [PAFURAMIDINE]
Activity [1]: -2.2%
Activity [2]: -17%
Time [3]: 69 days
Time [4]: 66 days
Time [5]: 69 days
Time [6]: 56 days
Activity [7]: inactive
Activity [8]: -25.8%
Activity [9]: inactive
